From ChEMBL document CHEMBL4196202, “Discovery and Structure-Based Optimization of Benzimidazole-Derived Activators of SOS1-Mediated Nucleotide Exchange on RAS” (J Med Chem, 2018)
Values belong to the compound of their own block, whether it stands above or below them. Active and inactive are the calls of the source. The rule behind the calls is not given here.

Legend:
[1] = biological target: T1, Son of sevenless homolog 1 (Homo sapiens) (UniProt Q07889); assay: Biphasic activity at of SOS1 in human HeLa cells expressing wild type KRAS assessed as reduction in ERK1/2 T202/Y204 phosphorylation at 1.5 to 100 uM (higher range) incubated for 30 mins by In-cell Western assay; type: cell-based
T1 sequence (whole entry): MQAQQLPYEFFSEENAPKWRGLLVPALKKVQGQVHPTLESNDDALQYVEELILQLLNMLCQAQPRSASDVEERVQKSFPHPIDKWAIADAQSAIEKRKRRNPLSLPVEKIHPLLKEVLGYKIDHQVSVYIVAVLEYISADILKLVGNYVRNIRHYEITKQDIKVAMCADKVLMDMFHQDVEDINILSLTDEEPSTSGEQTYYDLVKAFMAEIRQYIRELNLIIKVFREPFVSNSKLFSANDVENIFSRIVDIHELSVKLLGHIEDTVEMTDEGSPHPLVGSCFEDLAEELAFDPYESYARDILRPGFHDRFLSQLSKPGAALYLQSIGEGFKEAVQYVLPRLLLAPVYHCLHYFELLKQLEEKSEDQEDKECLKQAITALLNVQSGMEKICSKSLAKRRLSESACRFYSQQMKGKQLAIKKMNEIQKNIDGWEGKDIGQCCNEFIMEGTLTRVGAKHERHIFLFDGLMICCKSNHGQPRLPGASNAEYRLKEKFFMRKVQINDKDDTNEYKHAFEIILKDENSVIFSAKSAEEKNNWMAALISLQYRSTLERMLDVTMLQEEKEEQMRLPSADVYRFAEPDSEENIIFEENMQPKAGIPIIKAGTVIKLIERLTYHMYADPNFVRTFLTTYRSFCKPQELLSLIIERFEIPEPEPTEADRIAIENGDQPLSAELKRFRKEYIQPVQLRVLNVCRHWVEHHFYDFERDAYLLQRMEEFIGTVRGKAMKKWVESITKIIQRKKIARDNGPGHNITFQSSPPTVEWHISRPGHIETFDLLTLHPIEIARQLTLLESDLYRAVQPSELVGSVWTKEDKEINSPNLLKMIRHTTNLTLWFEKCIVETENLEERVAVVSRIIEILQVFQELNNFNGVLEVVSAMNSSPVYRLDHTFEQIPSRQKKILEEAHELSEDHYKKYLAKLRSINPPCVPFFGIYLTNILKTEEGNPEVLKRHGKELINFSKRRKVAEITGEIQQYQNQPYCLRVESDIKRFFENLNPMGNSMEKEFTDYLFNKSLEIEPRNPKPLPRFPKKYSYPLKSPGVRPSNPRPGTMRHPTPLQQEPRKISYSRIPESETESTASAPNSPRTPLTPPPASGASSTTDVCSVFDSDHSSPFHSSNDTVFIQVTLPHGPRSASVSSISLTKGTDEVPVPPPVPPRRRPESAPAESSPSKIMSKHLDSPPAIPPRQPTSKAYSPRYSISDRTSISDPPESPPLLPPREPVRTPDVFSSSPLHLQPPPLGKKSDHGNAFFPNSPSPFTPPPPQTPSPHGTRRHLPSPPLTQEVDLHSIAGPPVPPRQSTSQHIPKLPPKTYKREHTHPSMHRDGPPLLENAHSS

[2] = biological target: T2, Son of sevenless homolog 1 (Homo sapiens, UniProt Q07889); assay: Activation of SOS1 in human HeLa cells expressing wild type KRAS assessed as induction of ERK1/2 T202/Y204 phosphorylation incubated for 30 mins by In-cell Western assay; type: cell-based
T2 sequence (Q07889 whole entry): T1 sequence (whole entry)

[3] = biological target: T1, Son of sevenless homolog 1 (Homo sapiens); assay: Activation of SOS1 in human NCI-H727 cells expressing KRAS G12V mutant assessed as induction of ERK1/2 T202/Y204 phosphorylation at 1.5 to 100 uM (lower range) incubated for 30 mins by In-cell Western assay; type: cell-based
[4] = biological target: T2, Son of sevenless homolog 1; assay: Binding affinity to human recombinant N-terminal His6-tagged SOS1 (564 to 1049 residues) expressed in BL21-RIL Escherichia coli by fluorescent probe S3 based fluorescence polarization anisotrophy saturation binding assay
Procedure, shortened: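 SOS1cat (aa 564–1049) was titrated in a 16-point, 3-fold series from 10 μM top against 50 nM fluorescein probe S3. Buffer was 20 mM Tris-HCl pH 7.5, 50 mM NaCl, 1 mM magnesium chloride. Fluorescence anisotropy was read and Kd reported as mean ± SD of at least three independent experiments.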

[5] = biological target: T1, Son of sevenless homolog 1 (Homo sapiens); assay: Biphasic activity at of SOS1 in human HeLa cells expressing wild type KRAS assessed as induction of ERK1/2 T202/Y204 phosphorylation at 1.5 to 100 uM (lower range) incubated for 30 mins by In-cell Western assay; type: cell-based
[6] = biological target: Son of sevenless homolog 1 (Homo sapiens, UniProt Q07889); assay: Activation of SOS1 in human NCI-H727 cells expressing KRAS G12V mutant assessed as induction of ERK1/2 T202/Y204 phosphorylation incubated for 30 mins by In-cell Western assay; type: cell-based
[7] = biological target: T1, Son of sevenless homolog 1 (Homo sapiens); assay: Activation of SOS1 in human NCI-H727 cells expressing KRAS G12V mutant assessed as induction of ERK1/2 T202/Y204 phosphorylation at 1.5 to 100 uM (higher range) incubated for 30 mins by In-cell Western assay; type: cell-based
[8] = biological target: T1, Son of sevenless homolog 1 (Homo sapiens); assay: Activation of SOS1 in human HeLa cells expressing wild type KRAS assessed as increase in RAS-GTP levels at 0.3 to 30 uM incubated for 10 mins by active RAS pull-down assay; type: cell-based
Procedure, shortened: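 HeLa cells seeded to reach 70% confluency after 24 h, then treated. RAS-GTP was captured by a RAF1-RBD active RAS pull-down kit, resolved by SDS-PAGE, blotted to PVDF and probed with pan-RAS antibody. Total RAS and α-tubulin inputs served as loading controls. Detection was by fluorescent secondary antibody on an Odyssey imager.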

[9] = biological target: T2, Son of sevenless homolog 1; assay: Binding affinity to human recombinant N-terminal His6-tagged SOS1 (564 to 1049 residues) expressed in BL21-RIL Escherichia coli by fluorescent probe S2 based fluorescence polarization anisotrophy saturation binding assay
[10] = biological target: T2, Son of sevenless homolog 1; assay: Binding affinity to human recombinant N-terminal His6-tagged SOS1 (564 to 1049 residues) expressed in BL21-RIL Escherichia coli by fluorescent probe S1 based fluorescence polarization anisotrophy saturation binding assay
Procedure, shortened: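 SOS1cat (aa 564–1049) was titrated in a 12-point, 2-fold series from 10 μM top against 50 nM fluorescein-labeled probe. Buffer was 20 mM Tris-HCl pH 7.5, 50 mM NaCl, 1 mM magnesium chloride, with 20 min at room temperature in the dark. Anisotropy was read and Kd reported as mean ± SD of at least three independent experiments.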

[11] = biological target: T1, Son of sevenless homolog 1 (Homo sapiens); assay: Activation of SOS1 in human HeLa cells expressing wild type KRAS assessed as induction of ERK1/2 T202/Y204 phosphorylation at 1.5 to 100 uM incubated for 30 mins by In-cell Western assay
[12] = biological target: T1, Son of sevenless homolog 1 (Homo sapiens); assay: Activation of SOS1 in human HeLa cells expressing wild type KRAS assessed as increase in RAS-GTP levels at 10 to 30 uM incubated for 10 mins by active RAS pull-down assay; type: cell-based
Procedure, shortened: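 HeLa cells, STR-authenticated and mycoplasma-negative, were passaged at least twice after thaw (25 passages maximum). They were seeded to reach 70% confluency after 24 h, then treated. Active RAS-GTP was captured by RAF1-RBD pull-down and detected by SDS-PAGE and western blot with a pan-RAS antibody and a fluorescent secondary, read on an Odyssey imager. Total RAS and α-tubulin in the input served as loading controls.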

[13] = biological target: T1, Son of sevenless homolog 1 (Homo sapiens); assay: Activation of human recombinant N-terminal His6-tagged SOS1 (564 to 1049 residues) expressed in BL21-RIL Escherichia coli assessed as SOS1-RAS complex formation by measuring exchange of GTP to BODIPY-GDP measured every 3 secs for 30 mins by nucleotide exchange assay relative to control; parameters: concentration or dose not given beside the values
[14] = biological target: T2, Son of sevenless homolog 1; assay: Activation of human recombinant N-terminal His6-tagged SOS1 (564 to 1049 residues) expressed in BL21-RIL Escherichia coli assessed as SOS1-RAS complex formation by measuring exchange of GTP to BODIPY-GDP measured every 3 secs for 30 mins by nucleotide exchange assay

SMILES: Cc1cc(Cn2c(N3CC4(CNC4)C3)nc3c(-c4c(C)n[nH]c4C)cc(Cl)cc32)cc(C)c1F
Activity [1]: Active
EC50 [2]: 14.1 µM
Activity [3]: Active
Kd [4]: 0.009 µM
Activity [5]: Active
EC50 [6]: 21.1 µM
Activity [7]: Active

SMILES: Cc1cc(Cn2c(N3CCNCC3)nc3c(-c4cncnc4C)cc(Cl)cc32)cc(C)c1F
Activity [1]: Active
Activity [8]: Active
EC50 [2]: 10.2 µM
Kd [9]: 0.11 µM
Activity [3]: Active
Activity [5]: Active
EC50 [6]: 14.5 µM
Activity [7]: Active

Kd [10]: 0.67 µM
SMILES: Cc1cc(Cn2c(N3CCNCC3)nc3c(-c4cccc(C(F)(F)F)c4)cc(Cl)cc32)cc(C)c1F

SMILES: Cc1ncncc1-c1cc(Cl)cc2c1nc(N1CC3(CNC3)C1)n2Cc1ccc(F)cc1
Activity [1]: inactive
Activity [8]: Active
EC50 [2]: 33.2 µM
Kd [9]: 0.18 µM
Activity [3]: Active
Activity [5]: Active
EC50 [6]: 42.5 µM
Activity [7]: inactive

Kd [10]: 0.44 µM
SMILES: Cc1cc(Cn2c(N3CCNCC3)nc3c(-c4ccccc4C4CCC4)cc(Cl)cc32)cc(C)c1F

SMILES: Cc1cc(Cn2c(N3CCNCC3)nc3c(-c4cncnc4C(C)C)cc(Cl)cc32)cc(C)c1F
Activity [1]: Active
EC50 [2]: 8.8 µM
Kd [9]: 0.1 µM
Activity [3]: Active
Activity [5]: Active
EC50 [6]: 13.9 µM
Activity [7]: Active

SMILES: Cc1cc(Cn2c(N3CC4(CNC4)C3)nc3c(-c4ccccc4Cl)cc(Cl)cc32)cc(C)c1F
Activity [1]: Active
EC50 [2]: 14 µM
Activity [3]: Active
Kd [4]: 0.012 µM
Activity [5]: Active
EC50 [6]: 19.7 µM
Activity [7]: Active

Kd [10]: 0.33 µM
SMILES: Cc1cc(Cn2c(N3CCNCC3)nc3c(-c4cccnc4)cc(Cl)cc32)cc(C)c1F

SMILES: Cc1cc(Cn2c(N3CCNCC3)nc3c(-c4ccc(C(F)(F)F)cc4)cc(Cl)cc32)cc(C)c1F
Kd [10]: 1.05 µM

SMILES: Cc1nc(N)ncc1-c1cc(Cl)cc2c1nc(N1CC3(CNC3)C1)n2Cc1ccc(F)cc1
Activity [1]: Active
EC50 [2]: 14 µM
Activity [3]: Active
Kd [4]: 0.036 µM
Activity [5]: Active
EC50 [6]: 27.5 µM
Activity [7]: inactive

SMILES: Cc1cc(Cn2c(N3CCNCC3)nc3c(-c4ccccc4Cl)cc(Cl)cc32)cc(C)c1F
Activity [1]: Active
EC50 [2]: 11 µM
Kd [10]: 0.12 µM
Activity [3]: Active
Activity [5]: Active
EC50 [6]: 36.8 µM
Activity [7]: inactive

Kd [10]: 0.21 µM
SMILES: CCc1ccccc1-c1cc(Cl)cc2c1nc(N1CCNCC1)n2Cc1cc(C)c(F)c(C)c1

Activity [1]: Active
Activity [11]: Active
Activity [5]: Active
Activity [7]: Active
Activity [12]: Active
SMILES: Cc1cc(Cn2c(N3CCNCC3)nc3c(N4CCN(C)CC4)cc(Cl)cc32)cc(C)c1F

SMILES: Cc1cc(Cn2c(N3CCNCC3)nc3c(C4=CCNCC4)cc(Cl)cc32)cc(C)c1F
Kd [10]: 0.25 µM

Kd [10]: 0.27 µM
SMILES: Cc1cc(Cn2c(N3CCNCC3)nc3c(-c4ccccc4)cc(Cl)cc32)cc(C)c1F

SMILES: Cc1cc(Cn2c(N3CCNCC3)nc3ccc(Cl)cc32)cc(C)c1F
Activity [1]: Active
EC50 [2]: 14.5 µM
Kd [10]: 0.46 µM
Activity [3]: Active
Activity [5]: Active
EC50 [6]: 21.2 µM
Activity [7]: Active

SMILES: Cc1cc2nc(N3CCNCC3)n(Cc3ccc(F)c(Cl)c3)c2cc1C
Activity [1]: Active
EC50 [2]: 21.3 µM
Activity [3]: Active
Activity [13]: 211%
Activity [5]: Active
EC50 [14]: 2.2 µM
EC50 [6]: 29.1 µM
Activity [7]: Active

SMILES: Fc1ccc(Cn2c(N3CCNCC3)nc3ccccc32)cc1Cl
Activity [1]: inactive
EC50 [2]: 21 µM
Activity [3]: Active
Activity [13]: 109%
Activity [5]: Active
EC50 [14]: 5.4 µM
EC50 [6]: 51.4 µM
Activity [7]: inactive

SMILES: Cc1cc(Cn2c(N3CCNCC3)nc3c(N4CCC[C@H]4CN)cc(Cl)cc32)cc(C)c1F
Activity [1]: Active
EC50 [2]: 3.2 µM
Kd [9]: 0.14 µM
Activity [3]: Active
Activity [5]: Active
EC50 [6]: 7.3 µM
Activity [7]: Active

Kd [10]: 0.39 µM
SMILES: Cc1cc(Cn2c(N3CCNCC3)nc3c(-c4ccccc4C(C)C)cc(Cl)cc32)cc(C)c1F

SMILES: Cc1cc(Cn2c(N3CC4(CNC4)C3)nc3c(-c4cnc(N)nc4C)cc(Cl)cc32)cc(C)c1F
Activity [1]: Active
EC50 [2]: 7.8 µM
Activity [3]: Active
Kd [4]: 0.012 µM
Activity [5]: Active
EC50 [6]: 13.4 µM
Activity [7]: Active

Kd [10]: 0.15 µM
SMILES: Cc1cc(Cn2c(N3CCNCC3)nc3c(-c4ccccc4C(F)(F)F)cc(Cl)cc32)cc(C)c1F

Kd [9]: 0.3 µM
SMILES: Cc1cc(Cn2c(N3CCNCC3)nc3c(-c4c(C)cccc4C)cc(Cl)cc32)cc(C)c1F

Kd [10]: 0.24 µM
SMILES: Cc1cc(Cn2c(N3CCNCC3)nc3c(N4CCC(N)CC4)cc(Cl)cc32)cc(C)c1F
